As a reminder, the Ki is a measure of affinity in units of concentration, obtained from inhibition or displacement. Low readings indicate tighter binding, high ones weaker binding. A word on the IC50: it is the concentration that inhibits the measured activity by half.

Among the data in ChEMBL document CHEMBL3877244, “Synthesis and biological evaluation of new aryl-alkyl(alkenyl)-4-benzylpiperidines, novel Sigma Receptor (SR) modulators, as potential anticancer-agents” (Eur J Med Chem, 2016) are Ki and IC50 values, retold here.

Experiment [1] is described as follows: Displacement of [3H]-DTG from sigma 2 receptor in rat liver after 120 mins by scintillation counting analysis. Summed up: (§1)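 Rat liver homogenate (150 µg) incubated 120 min at room temperature with 3 nM [³H]-DTG in 50 mM Tris-HCl pH 8.0. (+)-Pentazocine 100 nM masked S1R; haloperidol 10 µM defined nonspecific binding. Ki by Cheng–Prusoff from IC50.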
(In general: In a radioligand displacement assay an active substance lowers the binding of a labelled ligand.)

Experiment [2] addresses Sigma non-opioid intracellular receptor 1 (Cavia porcellus, UniProt Q60492). The experiment can be described thus: Displacement of [3H]-pentazocine from sigma 1 receptor in guinea pig brain cortical membrane after 120 mins by scintillation counting analysis. It counts as cell membranes. Summed up: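 Nonspecific binding defined with unlabeled (+)-pentazocine. Filtration, then scintillation counting. IC50 by nonlinear regression, converted to Ki by Cheng–Prusoff.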

Experiment [3] in a line: Antiproliferative activity against human CFPAC cells after 24 hrs. The experiment is classed as functional, cell-based.
Experiment [4] can be described thus: Antiproliferative activity against human MIAPaCa2 cells after 24 hrs. It counts as functional, cell-based. To be noted: MIA PaCa-2, 24 h.
A short description of experiment [5]: Antiproliferative activity against mouse Panc02 cells after 24 hrs. The experiment is classed as functional, cell-based. To be noted: Panc02, 24 h.
Experiment [6] can be described thus: Antiproliferative activity against human PANC1 cells after 24 hrs. It counts as functional, cell-based. The note with it: PANC-1, 24 h.
The nature of experiment [7]: Antiproliferative activity against human BxPC3 cells after 24 hrs. It counts as functional, cell-based. The note with it: BXPC-3, 24 h.
Experiment [8] is described as follows: Antiproliferative activity against human AsPC1 cells after 24 hrs. To be noted: ASPC1, 24 h. It counts as functional, cell-based.
Experiment [9] is described as follows: Displacement of [3H]-DTG from sigma 2 receptor in rat liver membranes after 120 mins by scintillation counting analysis. The experiment is classed as cell membranes, Membrane. Summed up: (§2)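 Rat liver homogenate (150 µg) was incubated 120 min at room temperature with 3 nM [3H]-DTG in 50 mM Tris-HCl pH 8.0, with test compound at 10^-10 to 10^-5 M (final). 100 nM (+)-pentazocine masked S1R and 10 µM haloperidol defined nonspecific binding. Filtration and scintillation counting were used. Ki came from regression IC50 via Cheng-Prusoff.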

Experiment [10] can be described thus: Cytotoxicity against human Paca3 cells assessed as decrease in cell viability under starvation condition after 24 hrs by MTS assay. It counts as functional, cell-based. To be noted: Paca3, 24 h. Summed up: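 Cells starved 24 h in low-glucose medium without FCS, then treated 24 h with compound in serum-free conditions. MTS read-out, OD 490 nm, expressed as percent of untreated control. IC50 read graphically from the dose-response plot. Three independent experiments in octuplicate.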

Experiment [11] is described as follows: Cytotoxicity against human Paca3 cells assessed as decrease in cell viability using complete medium after 24 hrs by MTS assay. The experiment is classed as functional, cell-based. To be noted: Paca3, 24 h. Summed up:
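Cells in exponential growth, 3×10^3 per well, in medium with 10% FCS. Capan-2, PaCa3, MDA-MB 231, SUM 159 and PC3 were grown in DMEM/Ham's F12 with glutamine 2 mM and insulin 10 µg/ml. U87 was grown in EMEM and LNCaP in RPMI, each with glutamine. Compound 0.1–100 µM, continuous exposure (24 h; 48 h for the 48 h lines). MTS, OD 490 nm. IC50 read graphically. Three independent experiments in octuplicate.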

Experiment [12] is described as follows: Displacement of [3H]DTG from sigma 2 receptor in rat brain homogenates without cerebellum. It counts as tissue-based.
A short description of experiment [13]: Displacement of [3H]-DTG from sigma 2 receptor in Sprague-Dawley rat liver membranes after 120 mins by scintillation counting analysis. The experiment is classed as cell membranes, Membrane. Summed up: as §1
Experiment [14] in a line: Binding affinity to sigma 2 receptor (unknown origin). Summed up:
as §2

For experiment [15], the target named is Sigma non-opioid intracellular receptor 1 (Homo sapiens, UniProt Q99720). The experiment can be described thus: Binding affinity to sigma 1 receptor (unknown origin).
Chain of Sigma non-opioid intracellular receptor 1 (Homo sapiens, UniProt Q99720) (Q99720 whole entry): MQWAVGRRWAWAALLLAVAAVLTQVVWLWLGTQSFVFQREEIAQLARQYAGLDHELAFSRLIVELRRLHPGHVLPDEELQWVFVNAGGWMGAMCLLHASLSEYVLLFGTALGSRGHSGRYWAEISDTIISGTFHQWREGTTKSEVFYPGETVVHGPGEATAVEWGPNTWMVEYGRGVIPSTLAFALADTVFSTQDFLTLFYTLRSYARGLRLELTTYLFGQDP

Chain of Sigma non-opioid intracellular receptor 1 (Cavia porcellus, UniProt Q60492) (Q60492 whole entry): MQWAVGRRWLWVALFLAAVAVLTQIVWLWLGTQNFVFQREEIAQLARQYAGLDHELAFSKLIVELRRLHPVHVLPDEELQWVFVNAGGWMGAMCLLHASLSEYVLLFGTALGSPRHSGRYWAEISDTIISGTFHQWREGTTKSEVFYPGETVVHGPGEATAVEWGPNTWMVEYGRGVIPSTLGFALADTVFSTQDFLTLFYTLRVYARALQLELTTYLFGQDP

As for `CC(O)(CCN1CCC(Cc2ccccc2)CC1)c1ccc2ccccc2c1` (single isomer, unassigned; (+)), the results for the Ki in experiment [1] and in [2] were 0.081 µM and 0.01 µM, respectively.
Take `COc1ccc(C)cc1NC(=O)OC1CC2CCCC(C1)N2Cc1ccc(N(C)C)cc1` (stereo not given): the IC50 in [3], in [4], in experiment [5], in experiment [6], in [7] and in [8] was at most 100 µM each time.
In the case of `CC(O)(CCN1CCC(Cc2ccccc2)CC1)c1ccccc1` (stereo in doubt; 2b), the Ki in experiment [1] was 0.24 µM; in experiment [2], 0.04 µM.
As to `CC(CCN1CCC(Cc2ccccc2)CC1)c1ccc2ccccc2c1` (racemic), the Ki in experiment [1] worked out at 0.144 µM; in experiment [2], 0.0056 µM.
Turning to `O[C@@H](CN1C2CCC1CC(c1ccccc1)C2)c1cccc(Br)c1` (stereo not given in full), the half-maximal inhibitory concentration (IC50) in experiment [3], in [4], in experiment [5], in experiment [6], in experiment [7] and in experiment [8] was at most 100 µM throughout. The compound further registered an inhibition constant Ki in [9] of 0.0123 µM.
As for `CC(CCN1CCC(Cc2ccccc2)CC1)c1ccccc1` (stereo in doubt; 6b), the Ki in [1] was 0.0079 µM; in experiment [2] it was 0.003 µM.
Consider `Fc1ccc(-n2cc(CCCCN3CCC4(CC3)OCc3ccccc34)c3ccccc32)cc1` [SIRAMESINE], for which the IC50 in experiment [10] was 6 µM; in experiment [11], 45.4 µM. In [12], the Ki is 0.00012 µM.
In experiment [13], `C[C@@H]1CN(CCCn2c3ccccc3c3ccccc32)C[C@H](C)N1` [RIMCAZOLE] displayed a Ki of 0.302 µM.
As for `CC(O)(CCN1CCC(Cc2ccccc2)CC1)c1ccc2cc(O)ccc2c1` (single isomer, unassigned; (-)), the figures for the inhibitory constant (Ki) in experiment [1] and in experiment [2] were 0.905 µM and 0.062 µM, respectively.
On to `CC(CCN1CCC(Cc2ccccc2)CC1)c1ccccc1` (single isomer, unassigned; (+)), for which the figures for the inhibition constant Ki in [1] and in [2] were 0.0089 µM and 0.0029 µM, respectively.
For `COc1ccc(C)cc1NC(=O)OC1CC2CCCC(C1)N2CCCCCCN` (stereo not given), the 50% inhibitory concentration (IC50) in [3], in [4], in experiment [5], in [6], in [7] and in [8] was at most 100 µM in each case.
For the compound `CC(CCN1CCC(Cc2ccccc2)CC1)c1ccc2ccccc2c1` (single isomer, unassigned; (-)), the Ki in experiment [1] turned out to be 0.098 µM; in experiment [2], 0.0069 µM.
For `C/C(=C\CN1CCC(Cc2ccccc2)CC1)c1ccccc1` the same measures were 0.047 µM and 0.0007 µM.
As for `COc1ccc(C)cc1NC(=O)OC1CC2CCCC(C1)N2CCCCCCCCCCN` (stereo not given), the figures for the Ki in experiment [14] and in experiment [15] were 0.019 µM and 0.133 µM, respectively.
On to `CC(CCN1CCC(Cc2ccccc2)CC1)c1ccc2ccccc2c1` (single isomer, unassigned; (+)), for which the Ki in [1] amounted to 0.026 µM; in experiment [2], 0.006 µM.
With `CC(CCN1CCC(Cc2ccccc2)CC1)c1ccc2cc(O)ccc2c1` (stereo in doubt; 12), the values for the Ki in experiment [1] and in experiment [2] were 0.314 µM and 0.059 µM, respectively.
For `CC(CCN1CCC(Cc2ccccc2)CC1)c1ccccc1` (racemic) the same measures were 0.0065 µM and 0.0021 µM.
For the compound `CC(O)(CCN1CCC(Cc2ccccc2)CC1)c1ccc2ccccc2c1` (racemic), the Ki in experiment [1] was 0.0625 µM; in experiment [2], 0.0069 µM.
`CC(O)(CCN1CCC(Cc2ccccc2)CC1)c1ccccc1` (stereo in doubt; 2a): the Ki in experiment [1] turned out to be 0.339 µM; in [2] it was 0.027 µM.
Take `CC(O)(CCN1CCC(Cc2ccccc2)CC1)c1ccc2cc(O)ccc2c1` (stereo in doubt; 9a): the inhibition constant (Ki) came out at 0.068 µM in experiment [1] and 0.07 µM in experiment [2].
For the compound `CC(O)(CCN1CCC(Cc2ccccc2)CC1)c1ccc2cc(O)ccc2c1` (racemic), the Ki in [1] was determined as 0.118 µM; in [2], 0.027 µM.
Turning to `CC(O)(CCN1CCC(Cc2ccccc2)CC1)c1ccccc1` (racemic), the inhibition constant (Ki) in [1] was 0.057 µM; in experiment [2] it was 0.0098 µM.
As for `CC(CCN1CCC(Cc2ccccc2)CC1)c1ccc2cc(O)ccc2c1` (single isomer, unassigned; (+)), the inhibition constant Ki in [1] was 0.582 µM; in experiment [2], 0.035 µM.
Consider `CC(CCN1CCC(Cc2ccccc2)CC1)c1ccc2cc(O)ccc2c1` (single isomer, unassigned; (-)), for which the inhibition constant Ki in [1] was 0.105 µM; in experiment [2], 0.013 µM.
`C/C(=C\CN1CCC(Cc2ccccc2)CC1)c1ccc2cc(O)ccc2c1`: the results for the Ki in experiment [1] and in experiment [2] were 0.305 µM and 0.0096 µM, respectively.
For the compound `CC(O)(CCN1CCC(Cc2ccccc2)CC1)c1ccc2ccccc2c1` (stereo in doubt; 1b), the values for the inhibitory constant (Ki) in experiment [1] and in experiment [2] were 0.079 µM and 0.011 µM, respectively.
